Shown are actives, neighbours in structure and some others; about 27% of the full set was active somewhere.
Cav3 T inh – blocks human Cav3.2 T-type calcium channel; Cav3.2-expressing cells, Fluo-4 calcium fluorescence FDSS; stronger effect = lower value; actives 4% (n = 100,000); B-score at 10 µM; O95180;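 active = single-dose well whose peak fluorescence ratio is a statistical outlier from its plate by either plate-standardised score or position-corrected B-score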
CYP2C19 inhib – human CYP2C19 inhibition; actives 21% (n = 96,000); inhibition, % at 5 µM; CYP2C19 Supersomes, luciferin-H EGE luminescence, 30 min;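 active = CYP2C19 inhibition above a set limit at 5 µM in the primary screen, cut at about 50% in these data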;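 note: plate controls were negative control wells for no effect and 2.5 mM tranylcypromine positive control for full effect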
CYP2C19 act – activators of human cytochrome P450 2C19 | P33261 | recombinant CYP2C19, luciferin-H EGE luminescence; stronger effect = higher value; 0 = fully inhibited enzyme, 1 = untreated enzyme | activation factor at 5 µM | 96,000 tested, under 10 active | AID 1025;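 active = activation factor of at least 2 at 5 µM in the primary screen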;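 note: 0 = wells with 2.5 mM tranylcypromine and 1 = vehicle-only wells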
Rev-RRE block – HIV Rev-RRE protein-RNA interaction inhibition. P05866. Rev peptide-RRE RNA binding, FRET. inhibition, % at 8 µM. actives 0.79% (n = 97,000). AID 704;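 active = inhibition above the screen-wide mean plus 3 SD, cut at about 35% in these data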;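 note: 0% = median DMSO wells and 100% = median Neomycin B control wells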
Target sequence (P05866 whole entry, looked up): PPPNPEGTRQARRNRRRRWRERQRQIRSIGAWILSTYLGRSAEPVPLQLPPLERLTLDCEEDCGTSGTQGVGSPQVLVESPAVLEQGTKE
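Test system – labelled RRE RNA duplex and labelled Rev peptide · Signal – fluorescein-to-Cy5 FRET, 480 nm excitation · Evaluation – % inhibition of FRET ratio versus controls · Benchmarks – DMSO low control, neomycin B high control · Incubation – 5 min RNA-compound premix plus 15 min binding step, 25 °C · Medium – HEPES pH 7.5 salt buffer with EDTA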
CYP2C9 act – increases human cytochrome P450 2C9 activity. P11712. recombinant CYP2C9, luciferin-H conversion, luminescence; stronger effect = higher value; factor 1 = untreated enzyme, 0 = blocked. activation factor at 5 µM. actives 1.4% (n = 96,000). AID 1024;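 active = activation factor of 2 or more for CYP2C9 at a 5 µM dose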;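 note: 0 = sulfaphenazole-blocked wells and 1 = vehicle-only wells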
Target sequence (P11712 whole entry, looked up): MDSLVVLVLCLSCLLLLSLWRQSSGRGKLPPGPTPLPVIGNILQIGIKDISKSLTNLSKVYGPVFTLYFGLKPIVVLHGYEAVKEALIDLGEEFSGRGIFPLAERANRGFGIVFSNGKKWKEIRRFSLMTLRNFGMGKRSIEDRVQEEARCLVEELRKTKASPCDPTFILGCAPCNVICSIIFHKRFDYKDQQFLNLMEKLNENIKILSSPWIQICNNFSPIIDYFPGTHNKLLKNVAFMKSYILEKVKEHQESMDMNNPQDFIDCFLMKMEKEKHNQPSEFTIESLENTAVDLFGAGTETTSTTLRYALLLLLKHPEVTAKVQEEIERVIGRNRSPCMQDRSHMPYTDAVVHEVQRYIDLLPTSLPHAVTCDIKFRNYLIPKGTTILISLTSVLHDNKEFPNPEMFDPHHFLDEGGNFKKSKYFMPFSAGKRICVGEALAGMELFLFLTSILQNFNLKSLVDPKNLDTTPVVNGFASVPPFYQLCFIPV
CYP2C9 inh – blocks human cytochrome P450 2C9; P11712; CYP2C9 Supersomes, luciferin-H conversion, luminescence; inhibition, % at 5 µM; actives 20% (n = 96,000); AID 777;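 active = blocking of liver enzyme CYP2C9 beyond about 50% at 5 µM, limit read from the data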
* marks the source's active call; other numbers are inactive results; x = no result shown.

SMILES | Cav3 T inh | CYP2C19 inhib | CYP2C19 act | Rev-RRE block | CYP2C9 act | CYP2C9 inh
CCN(CC)S(=O)(=O)c1ccc(NC(=O)COc2c(OC)cccc2OC)cc1 | 0.019 | 22 | 0.8 | 0 | 0.6 | 36
CC1(C)CC(CC(=O)O)(c2ccccc2)CCO1 (configuration not stated) | 0.61 | 6 | 0.9 | 6 | 1 | 3
CCN(c1ccc(OC)cc1)c1ncnc2nc[nH]c12 | 0.25 | -10 | 1.1 | 6 | 1.1 | -8
CCCCNCc1cc(Cl)c(OCCC)c(OCC)c1 | -1.3 | 68* | 0.3 | 1 | 0.6 | 35
Cc1cc(C)n(-c2nc3ccccc3nc2N2CCN(S(=O)(=O)c3ccc(F)c(C)c3)CC2)n1 | 0.022 | 7 | 0.9 | 23 | 0.5 | 50*
O=C(Cc1cc(=O)[nH]c(=O)[nH]1)NCCN1CCOCC1 | -0.29 | x | x | 3 | x | x
CCC(=O)N(C)/C=C1\Sc2ccccc2C1=O | -0.24 | 20 | 0.8 | 10 | 0.9 | 10
COc1ccc(N)cc1C#N | -0.0056 | -7 | 1.1 | 5 | 1.1 | -7
CCOC(=O)CNC(=O)c1cccs1 | 0.14 | x | x | 1 | x | x
CCOc1cc(Br)c(C(=O)O)cc1OC | 0.73 | -14 | 1.1 | 6 | 1.1 | -6
CC(OC(=O)c1ccccc1NCc1ccco1)C(=O)Nc1ncc(Cl)cc1Cl (configuration not stated) | x | 66* | 0.3 | x | 0.2 | 81*
Nc1nc2n(n1)C(c1ccc(F)cc1)CC(c1ccc(F)cc1)N2 (configuration not stated) | -0.061 | 71* | 0.3 | 1 | 0.9 | 9
O=C1C(Cc2ccc(O)cc2)NC(=S)N1c1ccccc1 (configuration not stated) | 1.3 | 57* | 0.4 | 9 | 0.6 | 38
O=c1[nH]c2cc3c(cc2cc1CN(CCc1ccccc1)Cc1nnnn1C1CCCC1)OCCO3 | 0.15 | 35 | 0.7 | 12 | 0.6 | 39
COc1cc(C=O)cc(OC)c1OS(=O)(=O)c1ccc(NC(C)=O)cc1 | 2 | 91* | 0.1 | 2 | 2.8* | -182
CC(C)(C)c1nc(N2CCN(C(=O)c3ccco3)CC2)c2nnn(Cc3ccccc3)c2n1 | -7.2* | 2 | 1 | -5 | 0.8 | 24
COc1ccc(S(=O)(=O)N2CCC(C(=O)N3CCCCC3)CC2)cc1Cl | 0.78 | 92* | 0.1 | 11 | 0.8 | 20
CC(C)C(c1nnnn1Cc1ccccc1)N1CCc2ccccc2C1 (configuration not stated) | -1.5 | 39 | 0.6 | x | 0.5 | 53*
CCOc1ccc2nc(NC(=O)C(CC)Sc3nc(C)cc(=O)[nH]3)sc2c1 (configuration not stated) | 0.096 | 18 | 0.8 | -1 | 0.3 | 68*
C=CCCN(C(C(=O)OC)C(C)C)S(=O)(=O)c1ccccc1Br (configuration not stated) | -1.5 | x | x | x | x | x
COCCNC(=O)CN(c1cc(C(F)(F)F)ccc1Cl)S(C)(=O)=O | 0.94 | 58* | 0.4 | 3 | 1.2 | -18
COc1ccccc1C1/C(=C(/O)c2ccc(Cl)cc2)C(=O)C(=O)N1CCN1CCOCC1 (configuration not stated) | 0.38 | 6 | 0.9 | 2 | 0.8 | 25
C=CCC(C)(NCc1ccccc1)c1ccccc1 (configuration not stated) | 0.036 | 62* | 0.4 | 7 | 0.9 | 8
CCN(CC)C(=O)c1sc(NC(=O)c2ccc(C)c([N+](=O)[O-])c2)c(C#N)c1C | x | 1 | 1 | 10 | 1 | 2
CCOc1ccc(C2=Nn3cnnc3SC2)cc1 | 0.7 | 95* | 0 | 7 | 0.7 | 27
SMILES | Cav3 T inh | CYP2C19 inhib | CYP2C19 act | Rev-RRE block | CYP2C9 act | CYP2C9 inh
CCS(=O)(=O)N1Cc2ccccc2CC1C(=O)N1CCN(c2cccc(C)c2C)CC1 (configuration not stated) | x | 64* | 0.4 | 0 | 0.4 | 58*
CCCN(CCC)CCCOC(=O)c1ccc(Cl)cc1Cl | 0.041 | 11 | 0.9 | 3 | 0.9 | 9
O=C(c1ccc(Cl)cc1Cl)N1CCC(c2nc3c(nnn3Cc3ccco3)c(=O)[nH]2)CC1 | -0.88 | 4 | 1 | 5 | 0.4 | 59*
O=C(COc1ccccc1)Nc1ccc2c(c1)nc1n2CCSC1 | 1.5 | -8 | 1.1 | -1 | 0.8 | 17
O=C(CN(C(=O)c1ccc2c(c1)OCCO2)c1ccccc1)NCC1CCCO1 (configuration not stated) | 1 | 42 | 0.6 | -2 | 0.3 | 66*
O=C(NCCc1csc(-c2cccnc2)n1)c1ccco1 | 0.69 | 10 | 0.9 | 10 | 0.9 | 13
Cc1ccc(C(=O)NCCn2cc(SCC(=O)Nc3cc(C)on3)c3ccccc32)cc1 | -4* | 91* | 0.1 | 6 | 0.1 | 86*
C=C(C)Cn1c(SCC(=O)O)nc2c1c(=O)[nH]c(=O)n2C | -0.023 | -10 | 1.1 | 8 | 1.1 | -6
O=C(Oc1cccc(N2C(=O)CCC2=O)c1)c1ccccc1 | 0.2 | x | x | 3 | x | x
CCOC(=O)CCCc1sc(N)nc1-c1[nH]c(=O)[nH]c1C | -0.089 | -17 | 1.2 | 2 | 1 | -4
CC(=O)NS(=O)(=O)c1ccc(N)cc1 | 0.41 | x | x | x | x | x
O=C(N/N=C\c1ccc(F)cc1)c1csnn1 | 0.11 | 16 | 0.8 | 0 | 0.9 | 11
CC(C)[C@H](CN(N=O)[C@@H](Cc1ccccc1)CN(C)N=O)N(CCc1ccccc1)N=O | -0.88 | x | x | x | x | x
CCn1c(SCC(=O)Nc2oc(-c3ccccc3)c(-c3ccccc3)c2C#N)nnc1-c1cc(OC)cc(OC)c1 | -2.6 | 59* | 0.4 | 3 | 0 | 100*
Cc1cccc(OCCC(=O)Nc2ccc(S(=O)(=O)N3CCCC3)cc2)c1 | -2.2 | 33 | 0.7 | 7 | 0.3 | 67*
Oc1cc2ccccc2cc1-c1nnc2n1-c1ccccc1SC2 | -0.054 | 47 | 0.5 | 3 | 0.9 | 13
C=CCn1c(SCc2nc3ccccc3[nH]2)nnc1-c1ccncc1 | 0.007 | 93* | 0.1 | 20 | 0.5 | 46
Cc1cccc(COCCN2CCN(S(=O)(=O)c3ccccc3)CCC2=O)c1 | -0.24 | x | x | x | x | x

High-throughput results deposited in PubChem by several laboratories.
